Active and inactive are the calls of the source.
Tests used:
Format in all cases: cell-based
[1] = target: T1, Toll-like receptor 9 (Homo sapiens) (UniProt Q9NR96); experiment: Agonist activity at human TLR9 stably expressed in HEK293 cells co-expressing secreted alkaline phosphatase assessed as NF-kappaB induction by liquid handler-assisted reporter gene assay
T1 sequence (whole entry): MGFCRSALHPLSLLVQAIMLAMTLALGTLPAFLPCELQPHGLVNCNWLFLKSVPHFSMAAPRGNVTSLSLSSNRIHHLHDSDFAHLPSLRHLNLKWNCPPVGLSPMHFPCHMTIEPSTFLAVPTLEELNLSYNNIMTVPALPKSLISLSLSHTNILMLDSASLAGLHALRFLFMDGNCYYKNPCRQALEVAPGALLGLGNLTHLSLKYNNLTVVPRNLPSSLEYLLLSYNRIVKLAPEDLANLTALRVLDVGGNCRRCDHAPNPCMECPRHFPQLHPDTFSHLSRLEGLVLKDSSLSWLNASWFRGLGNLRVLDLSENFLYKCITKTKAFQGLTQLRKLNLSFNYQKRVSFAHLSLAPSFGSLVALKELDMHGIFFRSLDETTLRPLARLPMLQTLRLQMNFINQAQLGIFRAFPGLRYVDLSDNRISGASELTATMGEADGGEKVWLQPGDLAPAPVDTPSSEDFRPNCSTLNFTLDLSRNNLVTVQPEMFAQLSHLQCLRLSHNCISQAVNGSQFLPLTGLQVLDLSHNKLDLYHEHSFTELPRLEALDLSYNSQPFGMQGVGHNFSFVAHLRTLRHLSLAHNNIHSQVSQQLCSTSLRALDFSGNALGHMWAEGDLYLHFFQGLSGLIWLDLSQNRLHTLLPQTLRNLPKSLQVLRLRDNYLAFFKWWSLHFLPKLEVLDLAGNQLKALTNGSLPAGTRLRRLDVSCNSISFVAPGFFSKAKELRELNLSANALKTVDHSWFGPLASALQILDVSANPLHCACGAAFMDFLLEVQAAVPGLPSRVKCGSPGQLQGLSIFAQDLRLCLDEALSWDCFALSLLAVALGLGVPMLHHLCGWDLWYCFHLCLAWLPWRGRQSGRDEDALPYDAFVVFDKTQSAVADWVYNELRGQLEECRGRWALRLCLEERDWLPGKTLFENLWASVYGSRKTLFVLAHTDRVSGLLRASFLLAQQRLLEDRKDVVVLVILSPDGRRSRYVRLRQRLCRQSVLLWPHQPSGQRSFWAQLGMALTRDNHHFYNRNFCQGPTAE
Procedure, shortened: (§1)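 HEK293 reporter cells stably co-transfected with the respective human TLR or NOD receptor plus NF-κB/AP-1-driven secreted alkaline phosphatase, kept in selection medium. About 10^5 cells/ml were incubated with graded concentrations of test compound in 384-well format. Supernatant sAP was read colorimetrically at 620 nm with an alkaline phosphatase-specific chromogen in detection medium.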

[2] = target: T2, Nucleotide-binding oligomerization domain-containing protein 1 (Homo sapiens) (UniProt Q9Y239); experiment: Agonist activity at human NOD1 stably expressed in HEK293 cells co-expressing secreted alkaline phosphatase assessed as NF-kappaB induction by liquid handler-assisted reporter gene assay; procedure, shortened: as §1
T2 sequence (whole entry): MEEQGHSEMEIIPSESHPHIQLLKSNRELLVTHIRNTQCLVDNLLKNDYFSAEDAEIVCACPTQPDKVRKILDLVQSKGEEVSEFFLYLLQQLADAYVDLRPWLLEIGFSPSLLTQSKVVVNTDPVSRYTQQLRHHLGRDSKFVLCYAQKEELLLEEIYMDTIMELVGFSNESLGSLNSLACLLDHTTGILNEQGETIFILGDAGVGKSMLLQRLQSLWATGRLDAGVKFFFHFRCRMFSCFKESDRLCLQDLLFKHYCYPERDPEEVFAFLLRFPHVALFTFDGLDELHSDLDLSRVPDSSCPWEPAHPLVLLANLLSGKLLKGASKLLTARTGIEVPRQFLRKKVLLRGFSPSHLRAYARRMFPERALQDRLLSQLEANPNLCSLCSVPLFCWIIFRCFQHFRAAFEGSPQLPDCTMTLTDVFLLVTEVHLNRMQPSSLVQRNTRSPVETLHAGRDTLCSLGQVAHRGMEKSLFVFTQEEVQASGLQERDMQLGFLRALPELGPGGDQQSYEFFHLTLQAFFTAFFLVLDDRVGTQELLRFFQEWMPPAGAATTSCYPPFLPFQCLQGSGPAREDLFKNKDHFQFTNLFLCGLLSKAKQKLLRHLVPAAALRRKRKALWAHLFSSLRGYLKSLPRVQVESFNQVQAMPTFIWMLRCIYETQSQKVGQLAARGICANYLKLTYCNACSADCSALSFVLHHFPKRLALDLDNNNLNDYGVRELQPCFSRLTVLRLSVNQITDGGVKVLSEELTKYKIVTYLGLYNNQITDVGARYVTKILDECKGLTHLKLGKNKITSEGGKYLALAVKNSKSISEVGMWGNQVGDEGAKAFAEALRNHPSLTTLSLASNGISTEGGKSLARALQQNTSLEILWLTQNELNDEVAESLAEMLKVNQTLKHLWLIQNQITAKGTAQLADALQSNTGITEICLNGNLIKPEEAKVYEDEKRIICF

[3] = target: Nucleotide-binding oligomerization domain-containing protein 2 (Homo sapiens, UniProt Q9HC29); experiment: Agonist activity at human NOD2 stably expressed in HEK293 cells co-expressing secreted alkaline phosphatase assessed as NF-kappaB induction by liquid handler-assisted reporter gene assay; procedure, shortened: as §1
Nucleotide-binding oligomerization domain-containing protein 2, sequence (Q9HC29 whole entry, the tested form may be a part): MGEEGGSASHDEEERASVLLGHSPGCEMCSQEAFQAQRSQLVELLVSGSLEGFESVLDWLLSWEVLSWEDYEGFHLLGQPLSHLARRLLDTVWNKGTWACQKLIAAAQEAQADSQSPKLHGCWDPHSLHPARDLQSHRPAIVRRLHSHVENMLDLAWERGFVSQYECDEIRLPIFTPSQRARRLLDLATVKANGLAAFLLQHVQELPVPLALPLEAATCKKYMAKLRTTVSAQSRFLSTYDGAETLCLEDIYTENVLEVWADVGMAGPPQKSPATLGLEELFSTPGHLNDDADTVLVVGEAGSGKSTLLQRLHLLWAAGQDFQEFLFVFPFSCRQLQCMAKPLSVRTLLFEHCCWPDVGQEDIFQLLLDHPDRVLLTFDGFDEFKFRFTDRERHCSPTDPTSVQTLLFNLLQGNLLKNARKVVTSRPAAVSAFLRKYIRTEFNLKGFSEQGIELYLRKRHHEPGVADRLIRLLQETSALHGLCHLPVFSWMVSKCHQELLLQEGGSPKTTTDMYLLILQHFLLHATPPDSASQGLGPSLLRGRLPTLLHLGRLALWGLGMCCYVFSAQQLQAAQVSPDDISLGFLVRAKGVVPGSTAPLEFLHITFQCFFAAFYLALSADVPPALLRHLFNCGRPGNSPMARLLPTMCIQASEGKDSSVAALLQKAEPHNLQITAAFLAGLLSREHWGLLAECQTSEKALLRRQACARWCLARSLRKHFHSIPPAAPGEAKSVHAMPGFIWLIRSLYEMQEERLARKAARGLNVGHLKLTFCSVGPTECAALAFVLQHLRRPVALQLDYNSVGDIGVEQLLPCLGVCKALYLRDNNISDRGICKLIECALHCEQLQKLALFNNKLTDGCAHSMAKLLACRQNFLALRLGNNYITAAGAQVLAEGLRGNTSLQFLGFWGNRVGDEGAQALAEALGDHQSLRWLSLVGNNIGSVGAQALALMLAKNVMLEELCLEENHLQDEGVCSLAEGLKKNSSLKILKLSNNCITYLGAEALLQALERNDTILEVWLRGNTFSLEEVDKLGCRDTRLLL

[4] = target: T3, Toll-like receptor 7 (Homo sapiens) (UniProt Q9NYK1); experiment: Agonist activity at human TLR7 stably expressed in HEK293 cells co-expressing secreted alkaline phosphatase assessed as NF-kappaB induction by liquid handler-assisted reporter gene assay; procedure, shortened: as §1
T3 sequence (whole entry): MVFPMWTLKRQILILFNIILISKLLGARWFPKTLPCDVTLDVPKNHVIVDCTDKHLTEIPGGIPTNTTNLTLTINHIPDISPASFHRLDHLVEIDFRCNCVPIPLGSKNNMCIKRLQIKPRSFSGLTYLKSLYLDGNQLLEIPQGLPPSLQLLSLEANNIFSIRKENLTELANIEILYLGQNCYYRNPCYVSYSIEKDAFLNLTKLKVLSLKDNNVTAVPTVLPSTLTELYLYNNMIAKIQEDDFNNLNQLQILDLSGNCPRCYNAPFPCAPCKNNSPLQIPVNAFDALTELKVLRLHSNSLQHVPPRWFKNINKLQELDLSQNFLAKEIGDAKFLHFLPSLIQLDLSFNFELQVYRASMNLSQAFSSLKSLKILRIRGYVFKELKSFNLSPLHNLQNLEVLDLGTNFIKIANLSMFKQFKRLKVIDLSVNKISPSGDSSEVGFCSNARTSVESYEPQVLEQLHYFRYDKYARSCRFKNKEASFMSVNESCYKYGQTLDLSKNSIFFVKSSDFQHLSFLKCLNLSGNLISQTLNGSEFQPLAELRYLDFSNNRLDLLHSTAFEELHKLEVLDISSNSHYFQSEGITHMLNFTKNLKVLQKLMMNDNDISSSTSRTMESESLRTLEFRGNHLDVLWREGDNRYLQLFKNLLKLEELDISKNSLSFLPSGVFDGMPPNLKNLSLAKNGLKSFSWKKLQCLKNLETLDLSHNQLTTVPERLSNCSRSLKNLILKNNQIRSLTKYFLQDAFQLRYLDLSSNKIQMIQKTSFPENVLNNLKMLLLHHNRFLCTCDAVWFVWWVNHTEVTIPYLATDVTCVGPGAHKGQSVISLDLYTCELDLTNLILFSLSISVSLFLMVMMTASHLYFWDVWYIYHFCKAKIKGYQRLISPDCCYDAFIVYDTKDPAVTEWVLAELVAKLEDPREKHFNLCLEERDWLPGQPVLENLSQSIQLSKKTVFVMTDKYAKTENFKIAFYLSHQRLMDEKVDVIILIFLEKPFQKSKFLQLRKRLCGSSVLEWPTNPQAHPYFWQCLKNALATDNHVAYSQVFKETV

[5] = target: Toll-like receptor 4 (Homo sapiens) (UniProt O00206); experiment: Agonist activity at human TLR4 stably expressed in HEK293 cells co-expressing secreted alkaline phosphatase assessed as NF-kappaB induction by liquid handler-assisted reporter gene assay; procedure, shortened: as §1
Toll-like receptor 4 (Homo sapiens), sequence (O00206 whole entry): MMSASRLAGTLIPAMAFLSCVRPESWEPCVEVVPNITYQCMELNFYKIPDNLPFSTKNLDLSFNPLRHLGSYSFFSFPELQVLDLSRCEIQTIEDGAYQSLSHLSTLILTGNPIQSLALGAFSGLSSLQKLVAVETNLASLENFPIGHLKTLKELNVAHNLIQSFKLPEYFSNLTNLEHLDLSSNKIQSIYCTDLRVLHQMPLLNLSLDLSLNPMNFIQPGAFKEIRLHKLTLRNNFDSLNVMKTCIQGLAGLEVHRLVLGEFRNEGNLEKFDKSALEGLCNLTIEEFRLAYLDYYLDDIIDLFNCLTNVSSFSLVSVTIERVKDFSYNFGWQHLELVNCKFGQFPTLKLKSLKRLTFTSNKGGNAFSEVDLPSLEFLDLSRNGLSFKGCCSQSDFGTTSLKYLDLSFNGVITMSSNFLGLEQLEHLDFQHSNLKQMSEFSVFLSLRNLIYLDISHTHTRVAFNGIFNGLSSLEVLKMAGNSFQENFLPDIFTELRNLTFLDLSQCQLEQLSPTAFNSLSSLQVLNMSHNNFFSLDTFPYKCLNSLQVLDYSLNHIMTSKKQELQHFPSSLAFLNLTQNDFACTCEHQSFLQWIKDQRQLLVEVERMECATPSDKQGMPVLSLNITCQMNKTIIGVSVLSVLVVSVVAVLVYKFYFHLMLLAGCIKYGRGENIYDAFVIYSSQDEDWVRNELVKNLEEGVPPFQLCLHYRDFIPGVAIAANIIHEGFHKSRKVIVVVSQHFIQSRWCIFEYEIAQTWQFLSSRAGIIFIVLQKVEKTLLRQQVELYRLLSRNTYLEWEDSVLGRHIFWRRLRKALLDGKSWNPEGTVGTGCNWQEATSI

[6] = target: Toll-like receptor 3 (Homo sapiens) (UniProt O15455); experiment: Agonist activity at human TLR3 stably expressed in HEK293 cells co-expressing secreted alkaline phosphatase assessed as NF-kappaB induction by liquid handler-assisted reporter gene assay; procedure, shortened: as §1
Toll-like receptor 3 (Homo sapiens), sequence (O15455 whole entry): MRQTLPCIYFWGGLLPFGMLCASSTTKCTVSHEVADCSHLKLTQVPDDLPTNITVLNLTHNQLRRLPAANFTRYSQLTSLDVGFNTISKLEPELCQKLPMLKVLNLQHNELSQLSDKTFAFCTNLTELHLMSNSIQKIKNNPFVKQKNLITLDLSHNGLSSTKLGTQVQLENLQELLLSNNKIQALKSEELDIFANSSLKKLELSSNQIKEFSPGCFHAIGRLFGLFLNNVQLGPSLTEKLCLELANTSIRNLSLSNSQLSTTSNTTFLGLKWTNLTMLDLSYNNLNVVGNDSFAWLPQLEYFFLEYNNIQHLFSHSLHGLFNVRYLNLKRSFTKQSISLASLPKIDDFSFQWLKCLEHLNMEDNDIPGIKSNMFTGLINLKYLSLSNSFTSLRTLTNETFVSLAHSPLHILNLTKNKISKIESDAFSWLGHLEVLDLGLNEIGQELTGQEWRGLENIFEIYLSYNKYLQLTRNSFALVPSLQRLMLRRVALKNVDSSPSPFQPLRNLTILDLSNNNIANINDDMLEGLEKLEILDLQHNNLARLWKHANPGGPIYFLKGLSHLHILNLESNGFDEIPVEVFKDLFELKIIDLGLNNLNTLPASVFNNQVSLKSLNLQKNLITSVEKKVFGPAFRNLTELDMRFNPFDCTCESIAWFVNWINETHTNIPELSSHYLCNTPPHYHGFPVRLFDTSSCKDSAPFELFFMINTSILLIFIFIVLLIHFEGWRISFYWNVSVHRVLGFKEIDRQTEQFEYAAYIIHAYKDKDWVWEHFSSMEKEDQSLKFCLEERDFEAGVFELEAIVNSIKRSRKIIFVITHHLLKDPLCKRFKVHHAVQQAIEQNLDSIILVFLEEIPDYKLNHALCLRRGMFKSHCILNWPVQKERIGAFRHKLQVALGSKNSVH

[7] = target: Toll-like receptor 2 (Homo sapiens) (UniProt O60603); experiment: Agonist activity at human TLR2 stably expressed in HEK293 cells co-expressing secreted alkaline phosphatase assessed as NF-kappaB induction by liquid handler-assisted reporter gene assay; procedure, shortened: as §1
Toll-like receptor 2 (Homo sapiens), sequence (O60603 whole entry): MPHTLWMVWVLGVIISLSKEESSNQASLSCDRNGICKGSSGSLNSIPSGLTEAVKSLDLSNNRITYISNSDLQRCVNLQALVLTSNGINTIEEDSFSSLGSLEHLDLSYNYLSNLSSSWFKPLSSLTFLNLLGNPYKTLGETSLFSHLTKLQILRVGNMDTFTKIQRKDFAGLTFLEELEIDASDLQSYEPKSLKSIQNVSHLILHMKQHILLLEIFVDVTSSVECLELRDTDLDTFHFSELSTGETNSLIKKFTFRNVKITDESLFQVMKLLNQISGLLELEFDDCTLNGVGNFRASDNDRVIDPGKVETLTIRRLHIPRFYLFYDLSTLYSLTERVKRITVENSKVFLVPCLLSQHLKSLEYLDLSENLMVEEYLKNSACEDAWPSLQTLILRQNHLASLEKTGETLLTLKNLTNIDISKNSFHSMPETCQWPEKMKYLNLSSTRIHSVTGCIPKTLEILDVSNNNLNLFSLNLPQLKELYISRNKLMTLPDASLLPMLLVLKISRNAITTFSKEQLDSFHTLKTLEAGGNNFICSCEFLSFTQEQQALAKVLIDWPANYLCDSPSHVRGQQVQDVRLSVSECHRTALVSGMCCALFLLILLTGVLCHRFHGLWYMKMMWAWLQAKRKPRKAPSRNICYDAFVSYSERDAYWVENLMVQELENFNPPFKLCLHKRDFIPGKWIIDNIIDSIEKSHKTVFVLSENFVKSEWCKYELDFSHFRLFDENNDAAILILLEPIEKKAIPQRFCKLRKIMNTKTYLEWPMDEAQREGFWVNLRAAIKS

[8] = target: Toll-like receptor 5 (Homo sapiens) (UniProt O60602); experiment: Agonist activity at human TLR5 stably expressed in HEK293 cells co-expressing secreted alkaline phosphatase assessed as NF-kappaB induction by liquid handler-assisted reporter gene assay; procedure, shortened: as §1
Toll-like receptor 5 (Homo sapiens), sequence (O60602 whole entry): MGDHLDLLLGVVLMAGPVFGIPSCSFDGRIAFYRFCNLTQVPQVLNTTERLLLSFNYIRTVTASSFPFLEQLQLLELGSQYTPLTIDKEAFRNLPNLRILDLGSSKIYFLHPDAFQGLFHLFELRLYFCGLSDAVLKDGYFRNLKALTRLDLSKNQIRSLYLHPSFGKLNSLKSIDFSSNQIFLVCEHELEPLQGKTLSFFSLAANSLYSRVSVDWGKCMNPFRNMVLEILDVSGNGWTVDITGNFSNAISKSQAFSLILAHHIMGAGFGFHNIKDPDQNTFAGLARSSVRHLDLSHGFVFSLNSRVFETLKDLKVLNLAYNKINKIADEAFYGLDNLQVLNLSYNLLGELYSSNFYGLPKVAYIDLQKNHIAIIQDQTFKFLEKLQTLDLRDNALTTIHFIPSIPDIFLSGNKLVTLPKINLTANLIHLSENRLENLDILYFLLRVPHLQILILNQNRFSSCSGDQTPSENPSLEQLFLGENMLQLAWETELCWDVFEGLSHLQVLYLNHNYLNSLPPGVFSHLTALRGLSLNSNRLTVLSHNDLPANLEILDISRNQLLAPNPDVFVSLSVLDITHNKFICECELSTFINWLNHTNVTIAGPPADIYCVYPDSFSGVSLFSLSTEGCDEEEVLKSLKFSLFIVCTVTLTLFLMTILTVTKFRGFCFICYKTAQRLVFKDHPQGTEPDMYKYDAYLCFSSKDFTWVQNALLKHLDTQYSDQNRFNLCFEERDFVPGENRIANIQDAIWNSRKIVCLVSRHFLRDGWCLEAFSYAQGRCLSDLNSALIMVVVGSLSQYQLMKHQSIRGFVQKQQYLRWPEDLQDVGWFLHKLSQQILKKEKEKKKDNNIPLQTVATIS

Measured: Activity

CCCCCCn1c(N)nc2ccccc21
inactive: all assays above

CCCCn1c(N)nc2ccccc21
inactive: all assays above
